Sampled rows, rich in hits. Any-hit rate of the full collection: about 4.7%.
Jurkat NFkB inh: lowers PMA/ionomycin-induced NF-kB signal in Jurkat cells | inhibition, % at 4 µM | PMA/ionomycin-induced NF-kB luciferase reporter, luminescence | AID 435003 | hit rate 0.53% among 330,000; in the data active = inhibition above about 50%
aSyn 5UTR inh: 5' untranslated region of α-synuclein, MLPCN primary screen | alpha-synuclein 5'UTR reporter, inhibitor activity | inhibition, % (tested at 7.5 µM) | hit rate 0.82% among 300,000 | AID 1813; in the data active = inhibition above about 60%;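 note: H4 neuroglioblastoma cells stably carrying SNCA 5'UTR luciferase fusion; 0% = DMSO wells and 100% = positive control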
697 NFkB inh: inhibitors of the PMA/ionomycin-induced NF-kB reporter in 697 B cells; 697 B-cell NF-kB luciferase reporter, 16 h; hit rate 0.33% among 330,000; inhibition, % at 4 µM; in the data active = inhibition above about 35%
VIM-2 inh: blocks Pseudomonas aeruginosa VIM-2 metallo-beta-lactamase; hit rate 0.89% among 290,000; purified VIM-2, nitrocefin hydrolysis, epi-absorbance fluorescence; AID 1527; inhibition, % at 5.6 µM;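 active = inhibition above the mean of all tested compounds plus 3 SD, cutoff set per screening run, cut at about 7.5% in these data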;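 note: red hydrolysis product quenches plate fluorescence so inhibitors raise well fluorescence; 0% = enzyme with DMSO and 100% = DMSO without enzyme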
IMP-1 inh: inhibitors of Pseudomonas aeruginosa IMP-1 metallo-beta-lactamase | purified IMP-1, nitrocefin hydrolysis, epi-absorbance fluorescence | inhibition, % at 5.6 µM | hit rate 0.45% among 290,000 | AID 1556;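 active = inhibition above the mean plus 3 SD of all compounds in the same screening run, cut at about 4.5% in these data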;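 note: 0% = IMP-1 with DMSO and 100% = DMSO wells lacking enzyme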
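assay system = purified recombinant IMP-1 metallo-beta-lactamase enzyme | schedule = 15 min preincubation plus 25 min reaction at 25 °C | signal = Epi-absorbance fluorescence, 480 nm excitation, 530 nm emission | read-out basis = percent inhibition from optical density relative to buffer-blank wells | controls = IMP-1 with DMSO as 0%, enzyme-free DMSO as 100%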
Mdm2-MdmX inh: inhibitors of human Mdm2/MdmX interaction; hit rate 3% among 330,000; inhibition, % at 8 µM; AID 485346; O15151+Q00987; SaOS-2 split-luciferase Mdm2/MdmX complementation, luminescence;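 active = inhibition of at least 50% at 8 µM in the primary screen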
Jurkat NFkB conf: lowers PMA/ionomycin-induced NF-kB signal in Jurkat cells; shares compounds with Jurkat NFkB inh; Jurkat NF-kB luciferase, 16 h; inhibition, % at 4 µM; hit rate 27% among 2,700; AID 435020;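 active = inhibition reaching about 45% at 4 µM in either replicate, limit read from the data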;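 note: plate controls were PMA/ionomycin stimulated DMSO wells for no effect and unstimulated DMSO wells for full effect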
* hit, by the source's call; nt = not tested or not shown.

SMILES	Jurkat NFkB inh	aSyn 5UTR inh	697 NFkB inh	VIM-2 inh	IMP-1 inh	Mdm2-MdmX inh	Jurkat NFkB conf
Cc1c(C(=O)Nc2ccccc2)csc1-c1ccccc1	-266	-25	6	-2	-2	-235	-195
c1ccc(-c2noc(-c3ccncc3)n2)nc1	-70	-62	-76	-2	-1	-2	nt
O=C(Nc1ccc(Cl)cc1Cl)c1ccc2c(c1)OCCO2	-167	nt	-241	nt	nt	-127	-95
COc1ccccc1NCc1nnc(SCC(=O)N/N=C/c2ccco2)n1-c1ccc(Cl)cc1Cl	11	-4	17	-3	-2	-16	nt
c1cnc(SCCOc2ccc3c(c2)CCC3)nc1	-176	-111	-200	-3	-3	-168	-78
CCOc1cccc(C(=O)Nc2ccc3[nH]ncc3c2)c1	-151	-33	-27	-1	-1	-64	-63
O=C(Cc1ccccc1[N+](=O)[O-])Nc1ccc(S(=O)(=O)N2CCCC2)cc1	-8	38	-30	-2	-2	23	nt
CC(=O)c1ccc(NC(=O)c2noc3c2CCCCC3)cc1	-165	-87	-121	-3	-2	-222	-96
Cc1ccc(-c2csc(/C=C3\SC(C)C(=O)N3CC(=O)Nc3ccccc3F)n2)cc1 (stereo unspecified)	6	6	6	0	0	47	nt
O=C(Nc1ccc2c(c1)OCCO2)Nc1ccc2c(c1)OCO2	-185	0	-215	0	1	-215	-93
O=C1NC2(CCN(Cc3ccccc3)CC2)Oc2ccccc21	1	6	-7	0	-1	15	nt
Cc1onc(-c2c(Cl)cccc2Cl)c1-c1nc2cc(Cl)ccc2c(=O)o1	nt	nt	nt	0	-1	nt	nt
O=C(Nc1ccc2c(c1)OCCO2)c1cccc(Br)c1	-174	-150	-55	0	1	-175	-101
CCCNC(=O)C1CC(=O)N(c2ccc(OCc3ccc(F)cc3)cc2)C1 (stereo unspecified)	-152	-92	-33	0	0	-84	-75
CC(C)c1ccc(/C=C/C(=O)NC2=NCCS2)cc1	-204	51	-171	-2	-2	-56	-102
Cc1ccc2oc(C(=O)Nc3cc(C)on3)c(C)c2c1	-169	nt	-47	nt	nt	-127	-75
Cc1ccc(C2=NNC(c3cccc(F)c3)S2)cc1 (stereo unspecified)	-167	nt	-233	0	-1	-84	-76
O=C(NC(=S)Nc1ccc(N2CCCCC2)cc1)c1cccs1	-172	-104	-106	0	-3	-54	-108
CC1(C)CC(NC(=S)NC(=O)c2cc(Br)ccc2Cl)CC(C)(C)N1	3	nt	11	nt	nt	14	nt
COc1ccc2nc(Nc3ccccc3OC)sc2c1	-195	-154	-191	1	-2	-192	-123
C/C(N)=C(/C#N)C(=O)CSc1nnc(-c2ccccc2Br)o1	-156	-7	-217	1	1	-33	-116
COc1ccc(CC(=O)N/N=C(\C)c2cccs2)cc1OC	6	nt	23	-1	0	34	nt
Cc1nn(-c2ccccc2)c(C)c1/C=N/NC(=O)c1cc(-c2ccc(Br)s2)[nH]n1	62*	16	-19	-3	-4	49	28
Cc1cccc(C)c1OCCNC(=O)C(=O)NCc1ccco1	67*	-2	-122	-4	-2	44	38
COc1ccc(C2SCC(=O)N2CCc2ccc(OC)c(OC)c2)cc1 (stereo unspecified)	65*	12	-28	-5	-2	31	39
Cc1nc2c(C(=O)NCCC3=CCCCC3)c[nH]n2c(=O)c1Cl	2	-4	9	2	1	7	nt
COc1ccc(-c2cc3ccccc3cn2)cc1	-179	nt	-216	nt	nt	-176	-95
CCOc1ccc(-c2[nH]ncc2-c2ccc(OC)c(OC)c2)c(O)c1	63*	nt	-57	-2	-3	45	57*
COc1ccccc1NC(c1cccnc1)c1ccc2cccnc2c1O (stereo unspecified)	-7	-23	-34	-2	0	13	nt
Cc1ccc([C@@H]2[C@@H]3C(=O)N(C)C(=O)[C@@H]3[C@]3(Cc4ccccc4)C(=O)N(Cc4ccccn4)CC(=O)N23)o1	9	-9	-11	-2	-2	13	nt
